# An excerpt weighted towards active compounds, which were near 1.9% of everything screened.
# Runt-SMMHC FRET: Runt domain-CBFb-SMMHC interaction inhibition. Q01196+Q13951. Cerulean-Runt/Venus-CBFb-SMMHC FRET ratio 530/480, 1 h. inhibition, % at 20 µM. hit rate 0.74% among 220,000;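 active = mean inhibition across duplicate retests at 20 µM reaching about 50%, limit read from the data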;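 note: 0% = DMSO wells and 100% = wells with excess untagged CBFb-SMMHC; inhibitors lower the FRET ratio by blocking Runt binding to CBFb-SMMHC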
# Hck Nef HTS: blocks Nef-activated human Hck kinase; inhibition, % at 20 µM; hit rate 0.68% among 220,000; Recombinant Hck-YEEI plus Nef, Z-Lyte FRET kinase assay;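 active = Hck-Nef kinase inhibition above about 50%, limit read from the data; inactive = inhibition below that limit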;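 note: 0% = DMSO with Hck plus Nef and 100% = Hck alone without Nef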
# Target sequence (P08631 whole entry, looked up): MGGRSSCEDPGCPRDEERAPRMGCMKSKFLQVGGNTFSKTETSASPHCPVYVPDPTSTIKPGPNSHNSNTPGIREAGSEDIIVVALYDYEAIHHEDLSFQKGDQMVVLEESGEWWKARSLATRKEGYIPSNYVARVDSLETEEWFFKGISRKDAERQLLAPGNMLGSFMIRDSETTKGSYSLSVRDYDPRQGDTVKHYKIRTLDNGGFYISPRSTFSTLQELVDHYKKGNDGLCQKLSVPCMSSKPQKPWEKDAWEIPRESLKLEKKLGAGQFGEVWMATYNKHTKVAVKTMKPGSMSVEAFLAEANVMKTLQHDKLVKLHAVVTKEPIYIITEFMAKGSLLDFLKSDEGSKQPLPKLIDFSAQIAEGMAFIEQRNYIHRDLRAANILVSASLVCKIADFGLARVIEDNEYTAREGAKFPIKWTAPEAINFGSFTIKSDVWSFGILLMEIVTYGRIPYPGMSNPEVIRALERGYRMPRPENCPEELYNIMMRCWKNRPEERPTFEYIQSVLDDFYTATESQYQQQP
# Runt-CBFb FRET: Runt domain-CBFb interaction inhibition | Q01196+Q13951 | Cerulean-Runt/Venus-CBFb FRET ratio 530/480, 1 h | hit rate 0.46% among 220,000 | inhibition, % at 20 µM;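 active = inhibition over about 50% at 20 µM in the single-dose screen, limit read from the data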;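 note: 0% = DMSO wells and 100% = excess unlabeled CBFb competitor control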
#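 System: Cerulean-labeled Runt domain protein | Quantity: 100 nM of each labeled protein | Schedule: 1 h compound exposure, room temperature | Detection: Fluorescence energy transfer, 422 nm excitation, 530/480 nm emission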
# RanGTP-Impb inh: disruptors of Ran-importin-beta complex formation – biochemical, FRET, CFP-Ran, YFP-importin-beta, homogeneous, primary screen; cell-free CFP-Ran/YFP-importin-beta FRET ratio; inhibition, % (test concentration not listed); hit rate 1.1% among 300,000;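 active = more than half of the replicate wells show a fall in the fluorescence ratio signal beyond about 16%, limit read from the data, passing the limit was not always enough; inconclusive = exactly half of the replicate wells pass the set limit; inactive = fewer than half of replicates pass the limit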;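 note: 0% = DMSO wells and 100% = Ran loaded with GDP instead of GTP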
# YIC FRET counter: counter-screen: alters YIC FRET probe signal; shares compounds with RanGTP-Impb inh; Purified YIC probe, intramolecular FRET ratio YFP/CFP; IC50, µM; hit rate 40% among 1,000; AID 435026;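 active = fitted half-maximal inhibitory concentration no more than tenfold above the top dose tested; inconclusive = flat fit with 30 to 70% activity, or poor fit; inactive = half-maximal concentration beyond tenfold above the top dose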
# * = called active by the depositor; ? = inconclusive; / = no result given.
SMILES,Runt-SMMHC FRET,Hck Nef HTS,Runt-CBFb FRET,RanGTP-Impb inh,YIC FRET counter
NC(=O)c1ccc(F)cc1,/,0,/,17*,>50
CCCCC1=CC2=CC(=O)C(C)(OC(=O)c3ccc(Cl)nc3)C(=O)C2=CO1 (stereo unspecified),/,/,/,-27,/
Cc1cc(C)c(S(=O)(=O)N2CCN(C(=O)CCn3nc(C)c(C)c3C)CC2)c(C)c1,/,/,/,3,/
CCOC(=O)c1[nH]c(C)c(C(=O)N(C)Cc2ccccc2)c1C,1,0,6,25*,>50
CCOC(=O)c1sc(CS(=O)(=O)c2ccc(Cl)cc2)nc1C,-11,16,2,8,/
Cc1ccc(NC(=O)C2CCN(S(=O)(=O)c3cnc[nH]3)CC2)nc1,1,-2,1,-1,/
O=C(Nc1sc2c(c1C(=O)O)CCC2)c1ccco1,-2,5,6,-6,/
Cc1ncoc1C(=O)NC1CCCc2c1cnn2-c1ccc(C(C)(C)C)cc1 (stereo unspecified),/,/,/,0,/
CN1CCc2c(sc(NC(=O)c3ccc(S(=O)(=O)N4CCOCC4)cc3)c2C(N)=O)C1,2,-1,1,19*,46*
Clc1ccc(-c2nnc(SCc3nc4ccccc4[nH]3)o2)c(Cl)c1,2,-11,0,32*,>50
CSc1nsc(/C=C/Nc2ccc(C)cc2)c1C#N,-6,3,3,24*,>50
COC(=O)C1=CN(Cc2ccc(OC)c(OC)c2)C=C(C(=O)OC)C1c1cccc(O)c1,/,/,/,19*,17*
CCOC(=O)C1(Cc2cccc(OC)c2)CCN(CCO)CC1,1,1,0,3,/
CC(C)NC(=O)N(Cc1ccccc1)Cc1cccs1,0,17,1,-2,/
C=CCn1c(C)c(C(C)=O)c(N2CCN(C(c3ccccc3)c3ccccc3)CC2)nc1=S,-1,0,1,30*,>50
O=c1oc2ccccc2c(O)c1/C=C1\C=Nc2ccccc21,-4,11,3,-3,/
COC(=O)c1ccccc1NCc1cc(=O)oc2cc(O)c(O)cc12,/,/,/,20*,4.5*
Cc1c(S(=O)(=O)N2CCCC(C(=O)O)C2)cnn1C (stereo unspecified),-1,18,0,22*,>50
Cc1ccc(OCC(=O)N2CCCCCC2)c(C)c1,3,1,-1,17*,>50
O=C(NNc1cc(N2CCCC2)nc(N2CCCC2)n1)c1ccc([N+](=O)[O-])cc1,/,23,/,-1,/
CC(O)CNc1nc2ccccc2n1CC(=O)NC12CC3CC(CC(C3)C1)C2 (stereo unspecified),1,26,-3,22*,>50
COc1ccc(NC(=O)COC(C)=O)cc1Cl,-1,0,1,21*,>50
COc1ccc(-c2nc3ccc(C(=O)NCCCN4CCOCC4)cc3nc2-c2ccc(OC)cc2)cc1,/,/,/,21*,22*
CCN1CCN(C(=S)c2ccc(Cl)cc2)CC1,30,0,38,1,/
O=C(CN1CC(=O)Oc2ccccc21)NCc1ccco1,3,2,5,19*,>50
SMILES,Runt-SMMHC FRET,Hck Nef HTS,Runt-CBFb FRET,RanGTP-Impb inh,YIC FRET counter
O=C(Nc1ccc(OC(F)(F)F)cc1)c1ccc2nc[nH]c2c1,/,/,/,20*,>50
CCCN(CCC)CC(O)CN1C(=O)NC(C)(C)C1=O (stereo unspecified),2,14,0,-6,/
CCCN(C(=O)c1cn(-c2ccccc2)nc1-c1ccc(OC)cc1)C1CCS(=O)(=O)C1 (stereo unspecified),/,/,/,7,/
Cc1ccccc1N1C(=O)c2ccccc2C1O (stereo unspecified),/,/,/,5,/
Nc1c(C(=O)NCc2ccccc2)c2nc3ccccc3nc2n1-c1ccc2c(c1)OCO2,6,27,-8,35*,11*
CC(C)(C)c1cc(=O)n2[nH]c(N)nc2n1,-2,18,0,-1,/
CCCCOc1ccc(OCCSc2nc3ccccc3n2CC(=O)O)cc1,/,/,/,18*,>50
Fc1cccc(NCCc2c[nH]c3ccccc23)n1,/,/,/,3,/
CCN(CC)c1ccc(/C=N/NC(=O)c2c(Cl)cnn2C)c(O)c1,83*,11,74*,22*,4*
COc1cc(C(=O)Oc2c(CN3CCOCC3)cc(Cl)c3cccnc23)cc(OC)c1OC,1,0,1,16*,>50
COc1cc2sc3ccc(C#CC4(O)CCCCC4)cc3c(=O)c2cc1OC,/,/,/,32*,26*
CC1(C)CC(=O)C=C(Nc2ccc(S(N)(=O)=O)cc2)C1,1,14,0,22*,>50
Cc1ccc2nc(N3CCN(Cc4nnnn4Cc4ccccc4)CC3)c(C#N)cc2c1,62*,4,26,17*,22*
Cc1nc2ccccc2c(=O)n1CCCN1CCOCC1,-1,17,0,0,/
Cc1nn(C)c(Oc2ccc(Cl)cc2)c1C(=O)O,4,2,0,23*,>50
Cc1ccc2cc(C#N)c(NCCNC(=O)C3CC3)nc2c1C,103*,7,29,16*,47*
CN=C(Nc1cc(C)nn1CCC#N)c1ccccc1,-3,2,1,19*,>50
Cc1cccc2cc(C#N)c(NCCNC(=O)COc3ccccc3)nc12,0,23,11,20*,27*
NC(=S)Cc1nc(-c2ccc(Cl)cc2)cs1,-10,31,1,18*,>50
COc1ccc(CCn2c(=N)c(C(=O)NC3CCCCC3)cc3c(=O)n4ccccc4nc32)cc1,/,/,/,19*,>50
CCN1C(=O)c2cccc3c(S(=O)(=O)Nc4c(C)n(C)n(-c5ccccc5)c4=O)ccc1c23,-1,8,-1,4,/
COCCCNc1nc2nonc2nc1N1CCN(C2CCCC2)CC1,-1,13,-2,0,/
COc1nc(NCCc2ccc(OC)c(OC)c2)nc(OC)n1,3,2,0,6,/
C[C@H](CO)N1C[C@H](C)[C@@H](CN(C)S(=O)(=O)c2cccs2)Oc2ccc(NC(=O)Cc3ccccc3)cc2CC1=O,/,/,/,/,>50
COCCNC(=O)CSc1nnc(NC(=O)C2CC(=O)N(c3ccccc3OC)C2)s1 (stereo unspecified),/,/,/,1,/
SMILES,Runt-SMMHC FRET,Hck Nef HTS,Runt-CBFb FRET,RanGTP-Impb inh,YIC FRET counter
COC(=O)C1=CN(CC2CCCO2)C=C(C(=O)OC)C1c1cccc(O)c1 (stereo unspecified),87*,71*,76*,28*,20*
COc1ccc(Cn2c(O)c(C=Nc3ccc(OC)cc3)c3ccccc3c2=O)cc1,-25,2,-166,29*,>26
O=C(Nc1nonc1NC(=O)c1cccs1)c1cccs1,-1,12,0,21*,>50
CCOc1ccc(C2C(C(=O)c3cccs3)=C(O)C(=O)N2CCCn2ccnc2)cc1 (stereo unspecified),-6,-1,-1,/,/
COc1ccccc1NC(=O)c1coc(=O)c(Br)c1,-122,39,-32,?,/
Cc1ccc(C(=O)Nc2cccc3ccccc23)cc1,/,/,/,-2,/
COCCNC(=O)/C(C#N)=C/c1ccc(OC(=O)c2cccs2)c(OC)c1,1,22,-2,1,/

# Compound activity: PubChem, several laboratories
